Experimental findings from ChEMBL document CHEMBL2021927, “Synthesis and evaluation of the cytotoxicities of tetraindoles: observation that the 5-hydroxy tetraindole (SK228) induces G₂ arrest and apoptosis in human breast cancer cells” (J Med Chem, 2012) are described below.

Activity calls are given as the source filed them. No cut-off for these calls is given here. A value given as a limit tells only on which side of the number the result lay.

Experiment [1] relates to MCF7. Kind of experiment: Selectivity ratio of IC50 for human Detroit 551 cells to IC50 for human MCF7 cells.
Experiment [2] concerns MDA-MB-231. Kind of experiment: Induction of apoptosis in human MDA-MB-231 cells assessed as bcl-2 protein level after 24 to 48 hrs by Western blot analysis. Format: functional, cell-based. A digest of the protocol: (§1)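 MDA-MB-231 cells treated with 0.2, 0.4 or 0.8 μM for 24 and 48 h. Attached and floating cells were lysed in RIPA-type buffer with protease inhibitors, and protein was quantified by BCA. Equal protein was run on 10%/15% SDS-PAGE and transferred to nitrocellulose. Blots were probed 1 h at room temperature for phospho-cdc2, cyclin B1, caspase-3, bak/bcl-2 or actin loading control, with HRP secondary and ECL detection.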
A general note: Immunoblotting shows a protein as a band on a membrane.

Experiment [3] concerns MDA-MB-231. Kind of experiment: Ratio of IC50 for cyclic tetramer to compound for human MDA-MB-231 cells after 48 hrs by MTT assay. The experiment is classed as functional. (In general: Tetrazolium dyes change colour on reduction, which living cells bring about.)
Experiment [4] concerns MDA-MB-231. Kind of experiment: Induction of apoptosis in human MDA-MB-231 cells assessed as increase in late apoptotic cells at 0.4 uM by annexinV propidium iodide staining-based flow cytometric analysis. Format: functional, cell-based. The note with it: TDE = time-dependent effect. A digest of the protocol:
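MDA-MB-231 cells treated with 0.4 μM, washed twice in PBS and stained with annexin V-FITC/propidium iodide. Populations scored as viable (both negative), early apoptotic (annexin V positive, PI negative) or late apoptotic/dead (both positive).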
In general terms: Flow cytometry measures light scatter and fluorescence of single cells or particles in a stream.

The subject of experiment [5] is SW480. Kind of experiment: Selectivity ratio of IC50 for human MT10 cells to IC50 for human SW480 cells. A digest of the protocol: (§2)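 Ratio of the IC50 in normal M10 cells to the IC50 in each cancer line. […] The paper reports the fold difference as the normal-cell to tumour-cell IC50 ratio.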
Experiment [6] has as its system Detroit 551. Kind of experiment: Selectivity ratio of IC50 for human Detroit 551 cells to IC50 for human U87MG cells.
In experiment [7] the test system is MDA-MB-231. Kind of experiment: Selectivity ratio of IC50 for human MT10 cells to IC50 for human MDA-MB-231 cells. The gist of the method:
as §2

For experiment [8], the system named is MDA-MB-231. Kind of experiment: Increase in cyclin B1 expression in human MDA-MB-231 cells after 24 hrs by Western blot analysis. The experiment is classed as functional, cell-based. The gist of the method: as §1
The test system of experiment [9] is MDA-MB-231. Kind of experiment: Growth inhibition of human MDA-MB-231 cells after 48 hrs by MTT assay. Format: functional, cell-based.
Experiment [10] deals with Detroit 551. Kind of experiment: Selectivity ratio of IC50 for human Detroit 551 cells to IC50 for human SW620 cells.
Experiment [11] relates to MDA-MB-231. Kind of experiment: Antiproliferative activity against human MDA-MB-231 cells assessed as decrease in cell count at 0.1 to 0.8 uM by trypan blue dye exclusion assay. Format: functional, cell-based. The conditions noted are these: TDE = time-dependent effect. The gist of the method: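 MDA-MB-231 cells seeded at 2 × 10^5 per well in 6-well plates, treated 24 h later in triplicate with compound (0.1–0.8 μM) or DMSO vehicle in 10% FBS DMEM/F12. Cells harvested by trypsinization at 24, 48 and 72 h, stained with 0.4% trypan blue and counted on a hemocytometer; three independent experiments.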

Experiment [12] deals with MDA-MB-231. Kind of experiment: Cell cycle arrest in human MDA-MB-231 cells at accumulation at G1 phase at 0.8 uM after 24 hrs by propidium iodide staining-based flow cytometric analysis (reference value: 48%). The experiment is classed as functional.
Experiment [13] concerns MDA-MB-361. Kind of experiment: Growth inhibition of human MDA-MB-361 cells after 48 hrs by MTT assay. The experiment is classed as functional, cell-based. The conditions noted are these: MDA-MB-361, 48 h.
Experiment [14] has as its system MDA-MB-231. Kind of experiment: Cell cycle arrest in human MDA-MB-231 cells at accumulation at S phase at 0.8 uM after 24 hrs by propidium iodide staining-based flow cytometric analysis (reference value: 20%). The experiment is classed as functional.
For experiment [15], the system named is SW480. Kind of experiment: Selectivity ratio of IC50 for human Detroit 551 cells to IC50 for human SW480 cells.
Experiment [16] relates to MDA-MB-231. Kind of experiment: Selectivity ratio of IC50 for human Detroit 551 cells to IC50 for human MDA-MB-231 cells.
Experiment [17] deals with SW48. Kind of experiment: Selectivity ratio of IC50 for human Detroit 551 cells to IC50 for human SW48 cells.
In experiment [18] the test system is MDA-MB-231. Kind of experiment: Cell cycle arrest in human MDA-MB-231 cells at accumulation at G1 phase at 0.8 uM after 48 hrs by propidium iodide staining-based flow cytometric analysis (reference value: 45%). The experiment is classed as functional.
The subject of experiment [19] is MDA-MB-361. Kind of experiment: Selectivity ratio of IC50 for human MT10 cells to IC50 for human MDA-MB-361 cells. A digest of the protocol: as §2
Experiment [20] deals with MDA-MB-231. Kind of experiment: Decrease in cyclin B1 expression in human MDA-MB-231 cells at 0.8 uM after 48 hrs by Western blot analysis. Format: functional, cell-based. A digest of the protocol: as §1

As a reminder, the IC50 is the concentration needed to halve the response being measured. Low values mean greater potency, high ones weaker potency. Regarding `Oc1ccc2[nH]cc(C(c3ccc(C(c4c[nH]c5ccc(O)cc45)c4c[nH]c5ccc(O)cc45)cc3)c3c[nH]c4ccc(O)cc34)c2c1`, the Ratio IC50 in [1] was more than 22.7; in [3] it was 2; in experiment [5], 15.7; in experiment [6] it was more than 7.3; in [7], 12.9; in experiment [10], more than 20. In addition, the Ratio IC50 in experiment [15] was more than 54; in experiment [16], more than 44; in [17], more than 22.7; in experiment [19], 2.8. For the same molecule, the Activity entry in [2] was “Dose-dependent effect”; in experiment [4], “tde”; in experiment [8] it was “Dose-dependent effect”; in [11], “tde”; in experiment [12] it was 31%; in experiment [14] it was 23%. The molecule also showed an Activity in experiment [18] of 25%. The inhibition entry in [9] is “Dose-dependent effect”. Moreover, the IC50 in [9] (MDA-MB-231, 48 h) was found to be 450 nM; in experiment [13], 2070 nM. The result in experiment [20] was Active.
